Assay outcomes deposited in PubChem by several laboratories.
The list is not random: actives were taken first. Their share in the collection is about 1.9%.
MsrA inh: inhibitors of bovine MsrA; purified bovine MsrA, absorbance read-out; actives 0.75% (n = 360,000); inhibition, % at 15.5 µM; AID 651718;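 note: 0% = vehicle wells with enzyme and 100% = reference inhibitor wells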
UCH37 inh: blocks the human deubiquitinase UCH37 | Q9Y5K5 | purified proteasome/UCH37, Ub-AMC cleavage fluorescence | inhibition, % (concentration not given with the values) | actives 0.33% (n = 330,000);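 active = mean inhibition over replicate wells above about 20%, limit read from the data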;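 note: 0% = compound-free wells with enzyme and 100% = wells lacking proteasome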
Target sequence (Q9Y5K5 whole entry, looked up): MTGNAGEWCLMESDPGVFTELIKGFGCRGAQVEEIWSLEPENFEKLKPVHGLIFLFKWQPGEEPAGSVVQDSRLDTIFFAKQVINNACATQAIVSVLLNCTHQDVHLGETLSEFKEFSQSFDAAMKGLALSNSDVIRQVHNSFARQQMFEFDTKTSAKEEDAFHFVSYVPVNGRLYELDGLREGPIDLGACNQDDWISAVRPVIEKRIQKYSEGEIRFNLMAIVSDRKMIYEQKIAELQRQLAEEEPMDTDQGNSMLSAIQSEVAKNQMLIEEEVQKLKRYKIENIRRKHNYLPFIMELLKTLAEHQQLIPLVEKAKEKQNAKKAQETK
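Signal – fluorescence, ex 355 nm, em 460 nm · System – Proteasome-bound UCH37 · Input – 0.15 nM proteasome as dispensed · Timing – 30 min preincubation with enzyme, 25 min cleavage at room temperature · Read-out basis – percent inhibition of cleavage signal versus uninhibited and no-proteasome wells · Medium – Tris-HCl pH 7.4 with ATP-MgCl2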
MsrA act: activates bovine MsrA enzyme; purified bovine MsrA, absorbance read-out; activation, % at 10.6 µM; AID 602163; actives 0.3% (n = 360,000); in the data active = activation above about 7.5%;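 note: 0% = vehicle and 100% = reference activator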
N-glyco inh: blocks N-linked glycosylation in D54 reporter cells; D54 ERlucT glycosylation luciferase reporter, 24 h; percent of 100 nM tunicamycin response; reporter increase, % at 12.5 µM; AID 588692; actives 0.23% (n = 360,000);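 active = mean luciferase reporter signal, scaled so untreated is 0 and the glycosylation-blocking control 100, at or above a set limit in every replicate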;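 note: luciferase carries N-glycosylation sites so blocking glycosylation raises the light; 0% = median of neutral control wells and 100% = median of 100 nM tunicamycin wells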
Vif inh: inhibitors of HIV Vif; HEK293T cells, Vif self-association by quenched fluorescence, imaging, 24 h; inhibition, % at 7.49 µM; actives 0.35% (n = 340,000); in the data active = inhibition above about 50%, passing the limit was not always enough
aDG glyco up: alpha-DG glycosylation activation. activation, % at 10 µM. Pro5-aDG cells, alpha-DG glycosylation AlphaScreen (IIH6); 0% Pro5, 100% B10-LARGE cell signal. actives 0.22% (n = 360,000);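 active = activation of at least 8% versus controls, or a plate z-score of at least 8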;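 note: Pro5 are CHO cells carrying HIG-tagged alpha-DG that lacks glycosylation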
MsrA conf: bovine MsrA inhibition, confirmed; purified bovine MsrA, absorbance read-out; AID 651822; actives 41% (n = 2,300); shares compounds with MsrA inh; inhibition, % at 15.5 µM;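 note: coupled to thioredoxin reductase with NADPH and selenocystamine and DMSO as substrate; 0% = vehicle only and 100% = full effect of reference inhibitor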
Starred values were filed as active, the others as inactive; ? = inconclusive; nt = not tested or not shown. Cut-off read from the data, not from the text of the source, unless noted: active = inhibition above about 4.5%; inactive = the rest.

SMILES	MsrA inh	UCH37 inh	MsrA act	N-glyco inh	Vif inh	aDG glyco up	MsrA conf
O=P(C(=NO)N1CCCCC1)(N1CCOCC1)N1CCOCC1	nt	4	nt	nt	nt	nt	nt
NC(=N[N+](=O)[O-])N1CCN(C(=O)Oc2ccccc2)CC1	nt	4	nt	nt	nt	nt	nt
O=C(NN=C1CN2CCC1CC2)c1cc2ccccc2cc1O	nt	-1	nt	nt	nt	nt	nt
COc1cc(N2CCOCC2)ccc1/C=C1\C(=O)NC(=O)N(Cc2cccs2)C1=O	6.4*	1	-4	0	6	0	3
CC(=O)c1ccc2c(c1)C1C(Cl)C(Sc3ccccc3[N+](=O)[O-])CC1C(c1ccccc1[N+](=O)[O-])N2 (configuration not stated)	5.5*	10	-3	-2	-18	-1	2
CN(C)c1ccc(C(=O)NN=CC23CC[C@@H](O)CC2(O)CC[C@@H]2[C@@H]3CCC3(C)C(C4=CC(=O)OC4)CCC23O)cc1 (some centres not stated)	nt	5	nt	nt	nt	nt	nt
CC(C)CC12CN3CCN(CC(C3)C1=NO)C2	nt	5	nt	nt	nt	nt	nt
CN(C)c1ccc(/C=C2\C(=O)NC(=O)N(Cc3ccc(F)cc3)C2=O)cc1	4.9*	nt	-3	4	10	0	4.6*
Cc1cc(N(CCCl)CCCl)ccc1/C=N/NC(=O)c1ccco1	4.8*	nt	-13	-3	nt	0	3
O=C(CSC1c2ccccc2-c2ccccc21)NN=Cc1ccccc1	nt	3	nt	nt	nt	nt	nt
CC(C)n1c(O)c(C=NCc2cccnc2)c(=O)[nH]c1=S	4.9*	15	-5	5	3	0	5.2*
Cc1onc(-c2c(Cl)cccc2Cl)c1C(N)=NOC(=O)N(C)C	nt	1	nt	nt	nt	nt	nt
CC12CC[C@H]3[C@@H](CCC4(O)C[C@H](O)CCC34C=NNC(=O)c3ccccc3Cl)C1(O)CCC2C1=CC(=O)OC1 (some centres not stated)	nt	-4	nt	nt	nt	nt	nt
CCN1C[C@]2(C)CC[C@H](OC)C34C2[C@H](OC(C)=O)[C@@]2(OCO[C@@]25C[C@H](OC)[C@H]2C[C@]3(O)C5[C@H]2OC)[C@@H]14	nt	1	nt	nt	nt	nt	nt
ON=Cc1c[nH]c2ccccc12	nt	3	nt	nt	nt	nt	nt
C/C(=N\NC(=O)c1ccccc1O)c1c(O)n(C2CCCCC2)c(=O)[nH]c1=O	5.0*	-5	-5	2	-3	0	6.7*
O=C(/C=C/c1ccc(O)c(O)c1)OC1C(O)CC(OC(=O)/C=C/c2ccc(O)c(O)c2)(C(=O)O)CC1O (configuration not stated)	5.7*	12	-2	3	-11	0	2
C=CCn1c(O)c(/C=N/N2CCCCC2c2cccnc2)c(=O)[nH]c1=S (configuration not stated)	5.8*	8	-5	1	-3	0	4
O=C1c2cccc3cccc(c23)C(=O)N1/N=C/c1c(O)n(-c2ccccc2)c(=O)[nH]c1=O	5.1*	8	-3	5	0	0	3
CC1=Nc2ccccc2/C1=C/c1c(O)[nH]c(=O)[nH]c1=O	0	3	-1	1	?	0	nt
O=C1NC(=O)C(=Cc2ccc(N3CCOCC3)cc2)C(=O)N1	6.0*	6	-3	1	-2	0	3
COc1cc2c(cc1O)CC1c3c(cc(O)c(OC)c3-2)CCN1C (configuration not stated)	9.7*	-16	-1	8	4	0	9.5*
O=C(N/N=C/c1c(O)n(-c2ccccc2)c(=S)[nH]c1=O)c1ccccc1	1	2	3	3	-2	0	nt
Cn1c(O)c(C=Nc2ccccc2)c(=O)n(C)c1=O	5.1*	10	-6	-1	-11	0	4.8*
CCCC(=O)NC1=C(N2CC2)C(=O)C(NC(=O)CCC)=C(N2CC2)C1=O	4.7*	12	-2	1	6	4	1
NC(=NCCCC(NC(=O)CNC(=O)c1ccccc1)C(=O)O)N[N+](=O)[O-] (configuration not stated)	nt	4	nt	nt	nt	nt	nt
O=C(NN=Cc1ccc(N(CCCl)CCCl)cc1)c1cccnc1	5.2*	-39	-6	0	27	0	4
CC(C)c1ccc(-n2c(O)c(C=NC(CCS(C)=O)C(=O)O)c(=O)[nH]c2=S)cc1 (configuration not stated)	5.1*	13	-4	0	1	0	4
CNC(=S)N(Cc1cc2cc(OC)c(OC)cc2[nH]c1=O)C1CCCC1	2	-91	-4	2	0	0	nt
COc1ccc(OC)c(C=NOC(=O)Nc2ccc(Cl)cc2)c1	nt	-29	nt	nt	nt	nt	nt
